Screening data (PubChem BioAssay)
PGE2 EP2 inh: EP2 receptor (human) inhibition. P43116. C6 glioma cells expressing human EP2, cAMP TR-FRET; cells stimulated with saturating PGE2. inhibition, % at 25 µM. hit rate 0.52% among 260,000. AID 1422;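 active means percent inhibition above 40 after rounding to a whole number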;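 further: rat C6 glioma host cells with rolipram phosphodiesterase inhibitor present; the protocol text gives 20 µM as final concentration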
NPY-Y2 antag: blocks the human neuropeptide Y Y2 receptor; P49146; NPY-Y2 expressing cells, antagonist mode; inhibition, % at 2.7 µM; hit rate 0.99% among 140,000; AID 793; in the data active means inhibition above about 17%
Target sequence (P49146 whole entry, looked up): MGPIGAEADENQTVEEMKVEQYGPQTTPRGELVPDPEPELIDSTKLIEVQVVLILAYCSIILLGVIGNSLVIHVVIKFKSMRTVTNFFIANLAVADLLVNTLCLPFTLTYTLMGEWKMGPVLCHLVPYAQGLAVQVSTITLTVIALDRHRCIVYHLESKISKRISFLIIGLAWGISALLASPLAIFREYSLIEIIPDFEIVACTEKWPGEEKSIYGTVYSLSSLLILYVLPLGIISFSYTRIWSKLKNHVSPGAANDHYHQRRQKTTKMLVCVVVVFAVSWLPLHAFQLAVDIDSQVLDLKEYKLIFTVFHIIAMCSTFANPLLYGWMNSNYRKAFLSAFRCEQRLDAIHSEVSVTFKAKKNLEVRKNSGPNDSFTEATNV
NPY2 pot ag: potentiates or activates human NPY-Y2 receptor | P49146 | cells expressing NPY-Y2, potentiator/agonist read-out | activation, % at 3.6 µM | hit rate 0.45% among 220,000 | AID 1359; in the data active means activation above about 27%;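 further: cells stimulated with NPY near EC25 plus isoproterenol at EC100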
NPY-Y1 antag: NPY-Y1 (human) receptor antagonism; P25929; HEK293-CNG Y1 cells, membrane potential fluorescence; NPY at EC95, then isoproterenol; inhibition, % at 3.6 µM; hit rate 1% among 200,000; AID 1040;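 active means inhibition above the campaign mean inhibition of all tested compounds plus 3 SD, cut at about 20% in these data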
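System: HEK293 cells with Y1 receptor plus CNG channel / Probe or stimulus: NPY 25 nM then isoproterenol 1 µM plus Ro 20-1724 25 µM / Compound: one concentration, 3.6 µM, in 0.4% DMSO / Schedule: compound incubation 1 h at room temperature, readout 45 min post-stimulation / Measured by: membrane potential fluorescence / Read-out: % inhibition of NPY effect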
EP2 mod: EP2 receptor (human) modulation. AID 940. induction, % at 25 µM. EP2-expressing cells, cAMP HTRF FRET, PGE2 co-stimulation. hit rate 0.83% among 260,000;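 active means compounds whose cAMP rise, as percent of the full-agonist control response, exceeds 60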;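 further: rat C6 glioma line stably carrying human EP2 under a CMV promoter; the protocol text gives 20 µM as final concentration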
NPY1 pot ag: potentiates or activates human NPY-Y1 receptor; P25929; NPY-Y1 expressing cells, potentiator/agonist activation; activation, % at 3.6 µM; hit rate 0.37% among 220,000; AID 1304; in the data active means activation above about 33%, passing the limit was not always enough;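 further: cells stimulated with NPY at EC10 then isoproterenol at EC100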
NPY-Y1 antag ct: counter-screen for NPY-Y2 antagonists: human NPY-Y1 antagonism | shares compounds with NPY-Y2 antag | cell-based NPY-Y1 antagonism counterscreen | inhibition, % at 3.6 µM | hit rate 19% among 710 | AID 1256; in the data active means inhibition above about 20%;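 further: cells challenged with NPY then isoproterenol with cAMP sensed through a CNG channel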
NPY-Y2 ant conf: confirmation of human neuropeptide Y receptor Y2 antagonists; hit rate 32% among 710; inhibition, % at 2.8 µM; AID 1257; HEK293 NPY-Y2 CNG channel, membrane potential fluorescence; shares compounds with NPY-Y2 antag;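 active means mean inhibition of triplicate wells above the hit cutoff set in the primary screen, cut at about 17% in these data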
Hits are given with their value. This is a sample that favours compounds with a hit; in the whole collection about 2.8% have one here.

O=C(NC(Nc1nc2ccc([N+](=O)[O-])cc2s1)(C(F)(F)F)C(F)(F)F)c1cccnc1 was read as PGE2 EP2 inh inactive, NPY-Y2 antag 17.8, NPY2 pot ag 33.2, NPY-Y1 antag inactive, EP2 mod inactive, NPY1 pot ag 48.5, NPY-Y1 antag ct inactive and NPY-Y2 ant conf inactive.
`CC1CC(C)CN(S(=O)(=O)c2ccc(Br)cc2)C1` (configuration not stated) gave PGE2 EP2 inh inactive and EP2 mod inactive.
For C/C(=N\OC(=O)c1ccc(OC(C)C)cc1)c1ccc(C)c(C)c1 the results were PGE2 EP2 inh inactive, NPY-Y2 antag 21.8, NPY2 pot ag inactive, NPY-Y1 antag inactive, EP2 mod inactive, NPY1 pot ag inactive, NPY-Y1 antag ct inactive and NPY-Y2 ant conf 30.2.
Cc1ccc(C)c(C(C)c2ccc(C)nc2)c1 (configuration not stated) was read as PGE2 EP2 inh inactive and EP2 mod inactive.
Cc1nn(Cc2ccccc2)c(Cl)c1C(=O)OCc1nnc(-c2ccc(Cl)cc2)o1 was read as PGE2 EP2 inh inactive, NPY-Y2 antag 18.8, NPY2 pot ag inactive, NPY-Y1 antag inactive, EP2 mod inactive, NPY1 pot ag inactive, NPY-Y1 antag ct inactive and NPY-Y2 ant conf inactive.
CC/C(=N\OC(=O)c1ccc(OC(C)C)cc1)c1ccc(C)cc1 was read as NPY-Y2 antag 20.1, NPY2 pot ag inactive, NPY-Y1 antag inactive, EP2 mod inactive, NPY1 pot ag inactive, NPY-Y1 antag ct inactive and NPY-Y2 ant conf inactive.
CCCn1c(SCC(=O)Nc2c(C)cccc2C)nc2c1c(=O)n(C)c(=O)n2C was read as PGE2 EP2 inh inactive and EP2 mod inactive.
`CC1CCN(c2nc3c(c(=O)[nH]2)CCN(Cc2cnc4ccccc4c2)C3)CC1` gave EP2 mod inactive.
Cc1ccccc1OCCCC(=O)Nc1nc2ccc(S(C)(=O)=O)cc2s1 was read as PGE2 EP2 inh inactive and EP2 mod inactive.
For Brc1cccc(-c2nnc(-c3ccccc3)o2)c1 the results were PGE2 EP2 inh inactive, NPY-Y2 antag 17.9, NPY2 pot ag inactive, NPY-Y1 antag inactive, EP2 mod inactive, NPY1 pot ag inactive, NPY-Y1 antag ct inactive and NPY-Y2 ant conf inactive.
Screening COc1ccc(C2Nc3ccccc3C(=O)N2c2ccc(C)cc2)cc1Cn1cc([N+](=O)[O-])cn1 (configuration not stated) returned PGE2 EP2 inh inactive, NPY-Y2 antag 19.0, NPY2 pot ag inactive, NPY-Y1 antag inactive, EP2 mod inactive, NPY1 pot ag inactive, NPY-Y1 antag ct 27.4 and NPY-Y2 ant conf 62.9.
For O=C(NC(Nc1nc2ccc([N+](=O)[O-])cc2s1)(C(F)(F)F)C(F)(F)F)c1ccccc1Cl the results were PGE2 EP2 inh inactive, NPY-Y2 antag 24.2, NPY2 pot ag 83.1, NPY-Y1 antag inactive, EP2 mod inactive, NPY1 pot ag 55.0, NPY-Y1 antag ct inactive and NPY-Y2 ant conf inactive.
Screening O=C(c1nc2ccccc2s1)C1CCN(C(=O)Cc2cccc(Cl)c2)CC1 returned EP2 mod inactive.
For O=C(NC1CCSC1=O)c1cccc(Br)c1 (configuration not stated) the results were PGE2 EP2 inh inactive and EP2 mod inactive.
Screening Cc1ccc(S(=O)(=O)NC2c3cccc4cccc(c34)C2Sc2nncn2C)cc1 (configuration not stated) returned PGE2 EP2 inh inactive, NPY-Y2 antag 21.4, NPY2 pot ag inactive, NPY-Y1 antag inactive, EP2 mod inactive, NPY1 pot ag inactive, NPY-Y1 antag ct inactive and NPY-Y2 ant conf inactive.
